From ChEMBL document CHEMBL1131427, “Synthesis of imidazo[1,2-a]pyridines as antiviral agents” (J Med Chem, 1998)
Values after ≈ are worked out from the molar mass of the structure shown.

Key:
Human alphaherpesvirus 3 [1] = experiment: Anti-VZV activity against OKA strain TK+ in HEL cells; assay type: functional, organism-based; conditions: Human alphaherpesvirus 3, oka
HEL [2] = experiment: Inhibition of cell proliferation expressed as CC50; assay type: functional, Homo sapiens
Human alphaherpesvirus 3 [3] = experiment: Anti-VZV activity against YS/R TK- in HEL cells; assay type: functional, organism-based; conditions: Human alphaherpesvirus 3, ys-r
Human alphaherpesvirus 3 [4] = experiment: Anti-VZV activity against YS TK+ in HEL cells; assay type: functional, organism-based; conditions: Human alphaherpesvirus 3, HEL
[5] = Ratio of Cytotoxicity concentration to that of virus-inhibitory concentration.; assay type: functional
How it was run: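 Selectivity index is the 50% cytotoxic concentration in HEL cells divided by the 50% inhibitory concentration against CMV strain AD-169 in HEL cells.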

Cytomegalovirus = experiment: Anti CMV (Cytomegalovirus- virus) activity against Davis strain in HEL cells; assay type: functional, organism-based; conditions: Human betaherpesvirus 5, HEL
How it was run: (§1)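 Run in human embryonic lung (HEL) cells. The value is the 50% virus-inhibitory concentration, given in µg/mL.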

Human betaherpesvirus 5 = experiment: Anti CMV (Cytomegalovirus- virus) activity against AD-169 strain in HEL cells; assay type: functional, organism-based; conditions: Human betaherpesvirus 5, HEL; how it was run: as §1
Human alphaherpesvirus 3 [6] = experiment: Anti-VZV activity against 07/1 TK- in HEL cells; assay type: functional, organism-based; conditions: Human alphaherpesvirus 3, HEL
HEL [7] = experiment: The compound was tested for Anti-VZV activity against YS/R strain TK- in HEL cells; assay type: functional, cell-based; conditions: Homo sapiens; how it was run: as §1
[8] = Ratio of 50% cytotoxic concentration to 50% virus-inhibitory concentration [the latter based on the 50% inhibitory concentration for CMV (AD-169 strain); assay type: functional
HEL [9] = experiment: The compound was tested for Anti-VZV activity against YS strain TK+ in HEL cells; assay type: functional, cell-based; conditions: Homo sapiens; how it was run: as §1
HEL [10] = experiment: The compound was tested for Anti-VZV activity against 07/1 strain TK- in HEL cells; assay type: functional, cell-based; conditions: Homo sapiens; how it was run: as §1
HEL [11] = experiment: The compound was tested for inhibition of cell proliferation in Human Embryonic Lung (HEL) Cells.; assay type: functional

SMILES	IC50 (Human alphaherpesvirus 3 [1])	CC (HEL [2])	IC50 (Human alphaherpesvirus 3 [3])	IC50 (Human alphaherpesvirus 3 [4])	Selectivity index [5]	IC50 (Cytomegalovirus)	IC50 (Human betaherpesvirus 5)	IC50 (Human alphaherpesvirus 3 [6])	IC50 (HEL [7])	Selectivity index [8]	IC50 (HEL [9])	IC50 (HEL [10])	CC50 (HEL [11])
Cc1ccn2c(CSCc3ccccc3)cnc2c1	15 µg/mL (≈ 55.9 µM)	45 µg/mL	10 µg/mL (≈ 37.3 µM)	17 µg/mL (≈ 63.3 µM)	13	3.5 µg/mL (≈ 13 µM)	3.5 µg/mL (≈ 13 µM)	–	–	–	–	–	–
Cc1ccn2c(CSCc3ccccc3)c(-c3ccccc3)nc2c1	> 20 µg/mL	>50 µg/mL	> 50 µg/mL	> 20 µg/mL	–	> 20 µg/mL	> 20 µg/mL	> 50 µg/mL	–	–	–	–	–
Cc1cccn2c(CSCc3ccccc3)cnc12	0.9 µg/mL (≈ 3.35 µM)	8 µg/mL	> 1 µg/mL	0.3 µg/mL (≈ 1.12 µM)	40	0.2 µg/mL (≈ 0.745 µM)	0.2 µg/mL (≈ 0.745 µM)	0.4 µg/mL (≈ 1.49 µM)	–	–	–	–	–
Cc1ccc(C)n2c(CSCc3ccccc3)cnc12	> 2 µg/mL	3 µg/mL	> 2 µg/mL	> 2 µg/mL	2.5	> 2 µg/mL	1.2 µg/mL (≈ 4.25 µM)	> 2 µg/mL	–	–	–	–	–
O=c1[nH]c(=O)n([C@H]2C[C@H](O)[C@@H](CO)O2)cc1/C=C/Br [BRIVUDINE]	0.0009 µg/mL (≈ 0.0027 µM)	>50 µg/mL	> 20 µg/mL	0.002 µg/mL (≈ 0.006 µM)	–	–	–	> 50 µg/mL	–	–	–	–	–
Cc1cc(Br)c2ncc(CSCc3ccccc3)n2c1	31 µg/mL (≈ 89.3 µM)	>50 µg/mL	4 µg/mL (≈ 11.5 µM)	> 50 µg/mL	>45	1.1 µg/mL (≈ 3.17 µM)	1.1 µg/mL (≈ 3.17 µM)	9 µg/mL (≈ 25.9 µM)	–	–	–	–	–
Cc1ccn2c(CSCc3ccccc3)c(C)nc2c1	10.5 µg/mL (≈ 37.2 µM)	>50 µg/mL	10 µg/mL (≈ 35.4 µM)	> 5 µg/mL	>15	3.5 µg/mL (≈ 12.4 µM)	3.4 µg/mL (≈ 12 µM)	14.1 µg/mL (≈ 49.9 µM)	–	–	–	–	–
Cc1nc2ccccn2c1CSCc1ccccc1	0.37 µg/mL (≈ 1.38 µM)	33 µg/mL	0.28 µg/mL (≈ 1.04 µM)	0.23 µg/mL (≈ 0.857 µM)	275	0.13 µg/mL (≈ 0.484 µM)	0.12 µg/mL (≈ 0.447 µM)	0.5 µg/mL (≈ 1.86 µM)	–	–	–	–	–
Nc1nc2c(ncn2COC(CO)CO)c(=O)[nH]1 [GANCICLOVIR]	–	>100 µg/mL	–	–	–	0.5 µg/mL (≈ 1.96 µM)	0.5 µg/mL (≈ 1.96 µM)	–	–	–	–	–	–
Cc1ccn2c(CSCc3ccccc3Cl)cnc2c1	1.8 µg/mL (≈ 5.94 µM)	18 µg/mL	> 5 µg/mL	> 5 µg/mL	36	0.7 µg/mL (≈ 2.31 µM)	0.5 µg/mL (≈ 1.65 µM)	> 5 µg/mL	–	–	–	–	–
FC(F)(F)c1cc(Cl)c2ncc(CSCc3ccccc3)n2c1	6.6 µg/mL (≈ 18.5 µM)	40 µg/mL	9.8 µg/mL (≈ 27.5 µM)	8.8 µg/mL (≈ 24.7 µM)	<8	> 5 µg/mL	> 5 µg/mL	> 5 µg/mL	–	–	–	–	–
Cc1cc(Br)cn2c(CSCc3ccccc3)cnc12	5.5 µg/mL (≈ 15.8 µM)	>50 µg/mL	0.86 µg/mL (≈ 2.48 µM)	7 µg/mL (≈ 20.2 µM)	>417	0.12 µg/mL (≈ 0.346 µM)	0.12 µg/mL (≈ 0.346 µM)	1.4 µg/mL (≈ 4.03 µM)	–	–	–	–	–
Cc1ccc2ncc(CSCc3ccccc3)n2c1	0.74 µg/mL (≈ 2.76 µM)	23 µg/mL	1.2 µg/mL (≈ 4.47 µM)	6.4 µg/mL (≈ 23.8 µM)	77	0.5 µg/mL (≈ 1.86 µM)	0.3 µg/mL (≈ 1.12 µM)	2.58 µg/mL (≈ 9.61 µM)	–	–	–	–	–
Cc1ccn2c(CSCCc3ccccc3)cnc2c1	0.2 µg/mL (≈ 0.708 µM)	>50 µg/mL	0.66 µg/mL (≈ 2.34 µM)	0.5 µg/mL (≈ 1.77 µM)	>151	0.35 µg/mL (≈ 1.24 µM)	0.33 µg/mL (≈ 1.17 µM)	0.95 µg/mL (≈ 3.36 µM)	–	–	–	–	–
Cc1ccn2c(CSCC(F)(F)F)cnc2c1	> 50 µg/mL	–	–	–	–	42 µg/mL (≈ 161 µM)	40 µg/mL (≈ 154 µM)	–	> 50 µg/mL	>1.2	> 50 µg/mL	> 50 µg/mL	> 50 µg/mL
Cc1ccn2c(CSCc3ccc(Cl)cc3)cnc2c1	2 µg/mL (≈ 6.6 µM)	19 µg/mL	> 5 µg/mL	> 5 µg/mL	16	1.6 µg/mL (≈ 5.28 µM)	1.2 µg/mL (≈ 3.96 µM)	> 5 µg/mL	–	–	–	–	–
Cc1cccn2c(CSCc3ccccc3)c(-c3ccccc3)nc12	> 2 µg/mL	13 µg/mL	2 µg/mL (≈ 5.81 µM)	> 2 µg/mL	11	> 2 µg/mL	1.2 µg/mL (≈ 3.48 µM)	> 2 µg/mL	–	–	–	–	–
Nc1nc2c(ncn2COCCO)c(=O)[nH]1 [ACYCLOVIR]	–	>100 µg/mL	–	–	–	–	–	–	–	–	–	–	–
Cc1c(Br)cc(Br)c2ncc(CSCc3ccccc3)n12	> 50 µg/mL	>50 µg/mL	> 20 µg/mL	> 50 µg/mL	–	> 50 µg/mL	> 50 µg/mL	> 50 µg/mL	–	–	–	–	–
